# Measurements of several laboratories.
# Lines come from different studies, so protocols differ.
# 4-aminobutyrate aminotransferase, mitochondrial: 4-aminobutyrate aminotransferase, mitochondrial (Homo sapiens, UniProt P80404)
# P2RX7: P2X purinoceptor 7 (P2RX7, Homo sapiens, UniProt Q99572)
# DCAF1: DDB1- and CUL4-associated factor 1 (DCAF1, Homo sapiens, UniProt Q9Y4B6)
Structure (SMILES),target,test,conditions,measurement,value
Cc1nn(CCc2ccccc2)c2ncc(C(=O)NCc3cccnc3)c(Cl)c12,"Prolyl endopeptidase (PREP, Homo sapiens, UniProt P48147)","enzyme activity, inhibitor, fluorescence",,kinact,0.000233 s⁻¹
N[C@H]1C=C(C(=O)O)CC(F)(F)C1,"4-aminobutyrate aminotransferase, mitochondrial","enzyme activity, inhibitor",,kinact/KI,2.83 M⁻¹ s⁻¹
Cc1cc(NC(=O)c2cccc(NC(=O)/C=C/CN(C)C)c2)ccc1Nc1nccc(-c2cccnc2)n1,"Interleukin-1 receptor-associated kinase 1 (IRAK1, Homo sapiens, UniProt P51617)","binding, competition with immobilised ligand",1 µM,remaining binding,11%
CNc1ncc2c(/C=C/C(=O)N3CCC(OC)CC3)nn(Cc3cccc(C(F)(F)F)c3)c2n1,"Mitogen-activated protein kinase kinase kinase 11 (MAP3K11, Homo sapiens, UniProt Q16584)","enzyme activity, inhibitor, radiometric",1 µM,remaining activity,97%
O=C(c1ccc(I)cc1)N1CCC(n2cncc2-c2ccc(OS(=O)(=O)c3cccc4cnccc34)cc2)CC1,P2RX7,"ligand displacement, radioligand","1 µM, cell membranes",inhibition,> 70%
Cc1cc([C@@H](C)Nc2ccccc2C(=O)O)c2nc(N3CCC(F)(F)CC3)c(C#N)c(=O)n2c1,"Hepatocyte growth factor receptor (MET, Homo sapiens, UniProt P08581)","binding, competition with immobilised ligand",1 µM,remaining binding,100%
C[C@@H]1CN(c2ccc(-c3cc(C(=O)NCCOCCOCCOCCOCCOCCOCCNC(=O)/C=C/c4[nH]cc(C(=O)N[C@@H](CC(N)=O)c5ccc(F)c(Cl)c5)c4-c4ccc(Cl)cc4F)ccc3F)cc2NC(=O)c2ccc(F)cc2C(F)(F)F)C[C@H](C)N1C,DCAF1,"thermal stability, DSF",5.5 µM,ΔTm,5.3 °C
N[C@H]1CC(C(=O)O)=CC(F)(F)C1,"4-aminobutyrate aminotransferase, mitochondrial","enzyme activity, inhibitor",,kinact/KI,2 M⁻¹ s⁻¹
C=CC(=O)N1CCC(COCC(=O)N2CCN(c3nc(-c4cnc(N)nc4C(F)F)nc(N4CCOC[C@@H]4C)n3)CC2)CC1,"Ribosomal protein S6 kinase alpha-4, N-terminal kinase domain (RPS6KA4, Homo sapiens, UniProt O75676)","binding, competition with immobilised ligand",1 µM,remaining binding,93%
C[C@@H]1CN(c2ccc(-c3cc(C(=O)NCCOCCOCCOCCOCCNC(=O)Cn4cc(-c5[nH]cc(C(=O)N[C@@H](CC(N)=O)c6ccc(F)c(Cl)c6)c5-c5ccc(Cl)cc5F)cn4)ccc3F)cc2NC(=O)c2c[nH]c(=O)cc2C(F)(F)F)C[C@H](C)N1C,DCAF1,"thermal stability, DSF",5.5 µM,ΔTm,8 °C
COc1ccccc1C(=O)/C=C/c1cn(Cc2cn(-c3ccnc4cc(Cl)ccc34)nn2)c2ccccc12,"Calcium-dependent protein kinase 1 (CDPK1, Plasmodium falciparum, UniProt P62344)","enzyme activity, inhibitor, ADP detection",5 µM,inhibition,88.3%
O=C(c1ccc(Br)cc1)N1CCC(n2cncc2-c2ccc(OS(=O)(=O)c3cccc4cnccc34)cc2)CC1,P2RX7,"ligand displacement, radioligand","1 µM, cell membranes",inhibition,> 70%
COc1cc(-c2cncc3c2CN(C)Cc2cc(N4CCNCC4)ccc2-3)cc(OC)c1OC,"Hepatocyte growth factor receptor (MET, Homo sapiens, UniProt P08581, Y1230H)","enzyme activity, inhibitor",1 µM,remaining activity,86%
